Measurements taken from ChEMBL document CHEMBL1140405, “6-Acylamino-2-aminoquinolines as potent melanin-concentrating hormone 1 receptor antagonists. Identification, structure-activity relationship, and investigation of binding mode” (J Med Chem, 2005).
In brackets after ≈: the same amount, converted by molar mass.

How the values were obtained:
[1] = target: Melanin-concentrating hormone receptor 2 (Homo sapiens, UniProt Q969V1); assay: Displacement of 30 pM [125I]-MCH from human MCH2R expressed in CHO-K1 in whole-cell binding assay
[2] = target: Melanin-concentrating hormone receptor 1 (Homo sapiens, UniProt Q99705); assay: Displacement of 150p M [125I]MCH from human MCH1R expressed in CHO-K1 cells at 10 uM; type: cell-based
[3] = target: T1, 5-hydroxytryptamine receptor 2C (Homo sapiens, UniProt P28335); assay: Inhibitory concentration against human 5-hydroxytryptamine 2C receptor expressed in CHO-K1 cells using [3H]mesulergine; type: cell-based
T1 sequence (P28335 whole entry): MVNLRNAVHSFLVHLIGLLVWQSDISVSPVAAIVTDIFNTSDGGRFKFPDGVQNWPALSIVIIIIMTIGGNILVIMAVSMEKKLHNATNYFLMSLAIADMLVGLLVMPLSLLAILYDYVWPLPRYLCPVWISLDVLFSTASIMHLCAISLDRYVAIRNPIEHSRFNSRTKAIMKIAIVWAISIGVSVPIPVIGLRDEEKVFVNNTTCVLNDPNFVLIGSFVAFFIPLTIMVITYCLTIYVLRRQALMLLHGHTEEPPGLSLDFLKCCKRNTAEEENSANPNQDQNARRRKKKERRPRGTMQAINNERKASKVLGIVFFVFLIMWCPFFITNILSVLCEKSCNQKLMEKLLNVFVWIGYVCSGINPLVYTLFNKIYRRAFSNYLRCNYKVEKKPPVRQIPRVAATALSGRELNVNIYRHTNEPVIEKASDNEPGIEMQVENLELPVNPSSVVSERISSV
Method in brief: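 SPA competition binding on purchased membranes from CHO-K1 cells expressing h5-HT2c (4 μg/well), with YSi-WGA beads (0.4 mg/well) and [3H]mesulergine tracer, across various test-compound concentrations. Buffer is 50 mM Tris pH 7.7, 50 mM MgCl2 and 0.1% pargyline. Nonspecific binding uses 1 μM cold mesulergine. IC50 is taken by nonlinear regression.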

[4] = Solubility was determined by addition of 10 mM DMSO solution of test compound to PBS (pH 7) until opalescence

Melanin-concentrating hormone receptor 2, sequence (Q969V1 whole entry): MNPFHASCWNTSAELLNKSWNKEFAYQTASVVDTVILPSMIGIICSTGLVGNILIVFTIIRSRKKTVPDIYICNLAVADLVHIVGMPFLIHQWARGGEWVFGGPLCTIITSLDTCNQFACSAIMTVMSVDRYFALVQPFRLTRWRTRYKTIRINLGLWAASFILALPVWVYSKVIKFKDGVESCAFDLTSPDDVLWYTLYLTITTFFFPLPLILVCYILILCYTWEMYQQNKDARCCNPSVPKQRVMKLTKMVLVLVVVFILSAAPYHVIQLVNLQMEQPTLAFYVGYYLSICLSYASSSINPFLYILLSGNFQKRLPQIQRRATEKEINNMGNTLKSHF
Melanin-concentrating hormone receptor 1, sequence (Q99705 whole entry): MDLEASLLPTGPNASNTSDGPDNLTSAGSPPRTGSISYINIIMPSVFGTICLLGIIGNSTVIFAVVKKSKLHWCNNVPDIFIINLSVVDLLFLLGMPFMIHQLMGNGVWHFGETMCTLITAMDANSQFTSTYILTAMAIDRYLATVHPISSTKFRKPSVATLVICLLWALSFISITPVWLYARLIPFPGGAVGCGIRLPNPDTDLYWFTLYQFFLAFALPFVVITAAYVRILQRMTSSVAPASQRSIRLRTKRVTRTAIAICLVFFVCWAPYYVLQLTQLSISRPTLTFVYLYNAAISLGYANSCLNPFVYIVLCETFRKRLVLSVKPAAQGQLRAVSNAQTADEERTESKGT

| Compound | IC50 [1] [µM] | inhibition [2] [%] | IC50 [3] [µM] | also measured |
| --- | --- | --- | --- | --- |
| Cc1cc(N2CCC(N3CCCC3)CC2)nc2ccc(NC(=O)COc3ccc(OC(F)(F)F)cc3)cc12 | 6.3 |  |  |  |
| Cc1cc(N2CCN(c3ncccn3)CC2)nc2ccc(NC(=O)COc3ccc(Cl)cc3Cl)cc12 |  | 41 |  |  |
| Cc1cc(N2CCNCC2)nc2ccc(NC(=O)/C=C/c3ccc(OC(F)(F)F)cc3)cc12 | > 10 |  | 1.1 | solubility kinetic ([4]; buffer): 25 µM (≈ 11.4 µg/mL) |
| Cc1cc(N2CCOCC2)nc2ccc(NC(=O)COc3ccc(Cl)cc3Cl)cc12 |  |  |  | solubility kinetic ([4]; PBS): 10 µM (≈ 4.46 µg/mL) |
| Cc1cc(NC(C)CN(C)C)nc2ccc(NC(=O)/C=C/c3ccc(OC(F)(F)F)cc3)cc12 (stereo not drawn) |  |  | 18 |  |
| Cc1cc(N2CC3CC2CN3)nc2ccc(NC(=O)COc3ccc(OC(F)(F)F)cc3)cc12 (stereo not drawn) | 6.8 |  |  | solubility kinetic ([4]; PBS): 150 µM (≈ 70.9 µg/mL) |
| Cc1cc(N(C)CCO)nc2ccc(NC(=O)COc3ccc(Cl)cc3Cl)cc12 | > 10 |  | 5.9 | solubility kinetic ([4]; PBS): 5 µM (≈ 2.17 µg/mL) |
| CCN1CCN(c2cc(C)c3cc(NC(=O)/C=C/c4ccccc4OC(C)C)ccc3n2)CC1 |  | 41 |  |  |
| CCN1CCN(c2cc(C)c3cc(NC(=O)c4ccc(OC)cc4)ccc3n2)CC1 |  | 40 |  |  |
| Cc1cc(N2CCOCC2)nc2ccc(NC(=O)COc3ccc(OC(F)(F)F)cc3)cc12 | > 10 |  | > 10 | solubility kinetic ([4]; PBS): 25 µM (≈ 11.5 µg/mL) |
| CCN1CCN(c2cc(C)c3cc(NC(=O)c4cc(=O)c5ccccc5o4)ccc3n2)CC1 |  | 71 |  |  |
| COc1ccc(OC)c(/C=C/C(=O)Nc2ccc3nc(N4CCN(C)CC4)cc(C)c3c2)c1 |  | 47 |  |  |
| CCN1CCCC1CNc1cc(C)c2cc(NC(=O)COc3ccc(OC(F)(F)F)cc3)ccc2n1 (stereo not drawn) | > 10 |  | 4.7 |  |
| Cc1cc(NCCCN(C)C)nc2ccc(NC(=O)COc3ccc(OC(F)(F)F)cc3)cc12 | 7.1 |  | 4 |  |
